Non-standard residues stand in square brackets, D forms with d. Residues, ends and D or L forms follow the SMILES beside them. Dmt = Cc1cc(O)cc(C)c1C[C@H](N)C(=O)O; Tic = O=C(O)[C@@H]1Cc2ccccc2CN1

The record followed here is ChEMBL document CHEMBL1144275, “Studies on the structure-activity relationship of 2',6'-dimethyl-l-tyrosine (Dmt) derivatives: bioactivity profile of H-Dmt-NH-CH(3)” (Bioorg Med Chem Lett, 2005).

Test [1] is described as follows: Binding affinity for rat brain opioid receptor mu 1. The gist of the method: (§1)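 Ki values given as the mean ± SE of four to seven experiments; selectivity expressed as Kiδ/Kiμ.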
For the next test, the species on record is Rattus norvegicus. Nature of the test: Ratio of binding affinities for opioid receptors delta 1 and mu 1. The essentials: as §1
A short description of test [2]: Binding affinity for rat brain opioid receptor delta 1. The essentials: as §1
The species entered for test [3] is Mus musculus. Nature of the test: Minimum effective dose showing antinociception activity in mice. The test is classed as functional. The essentials:
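Minimum effective dose (nmol) for antinociception in mice after intracerebroventricular administration, measured by tail-flick and hot-plate tests.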

Test [4] concerns Mus musculus. Description: Analgesia was determined by hotplate (HP) test relative to morphine in mice after antinociception of intracerebroventricularly (icv) administration;Range-0.64?0.85. The format is functional.
For test [5], the species on record is Mus musculus. Nature of the test: Percent antagonism was evaluated relative to morphine in mice using naloxone. The test is classed as functional.
Test [6] deals with Mus musculus. Description: Analgesia was determined by tail-flick (TF) test relative to morphine in mice after antinociception of intracerebroventricularly (icv) administration;Range 1.3-1.7. The test is classed as functional.
The subject of test [7] is Mus musculus. Description: Analgesia was determined by tail-flick (TF) test relative to morphine in mice after antinociception of intracerebroventricularly (icv) administration;Range 0.48-0.55. The format is functional.
The subject of test [8] is Mus musculus. Nature of the test: Analgesia was determined by hotplate (HP) test relative to morphine in mice after antinociception of intracerebroventricularly (icv) administration. The test is classed as functional.

For orientation: Ki means a dissociation constant, usually derived from enzyme kinetics or from competition with a known ligand. Read a low Ki as tighter binding. Take `Cc1cc(O)cc(C)c1C[C@H](N)C(=O)Nc1ccccc1`: the values for the Ki in test [1] and in test [2] were 1.73 µM and 0.12 µM, respectively. Further, the Ratio in the test filed under Rattus norvegicus came to 0.069.
As to `Cc1cc(O)cc(C)c1C[C@H](N)C(=O)NC1CCCCC1`, the Ki in test [1] worked out at 0.115 µM; in test [2] it was 0.197 µM. The Ratio in the test filed under Rattus norvegicus is 1.71.
Turning to `Cc1cc(O)cc(C)c1C[C@H](N)C(=O)NCN`, the Ki in test [1] was found to be 0.18 µM; in [2], 2.41 µM. In the test listed under Rattus norvegicus, the Ratio was found to be 13.4.
Regarding `Cc1cc(O)cc(C)c1C[C@H](N)C(=O)NCCC(=O)O`, the figures for the Ki in [1] and in test [2] were 0.329 µM and 0.328 µM, respectively. Besides, the Ratio in the test listed under Rattus norvegicus is 1.
With `Cc1cc(O)cc(C)c1C[C@H](N)C(=O)O`, the Ratio in the test filed under Rattus norvegicus stood at 1.55. The compound further showed a Ki in test [2] of 46.5 µM.
For the compound `CNC(=O)[C@@H](N)Cc1c(C)cc(O)cc1C`, in the test filed under Mus musculus [3], the MED turned out to be 30 nM. Also, the Ki amounted to 0.00745 µM in test [1] and 0.46 µM in [2]. In addition, the Activity in the test with Mus musculus [4] stood at 0.85%; with Mus musculus [6], 1.7%. Also, the Ratio in the test listed under Rattus norvegicus came out at 61.7. In the test listed under Mus musculus [5], this compound yielded an Antagonism of 73%.
`Cc1cc(O)cc(C)c1C[C@H](N)C(=O)NCCN`: the results for the Ki in test [1] and in [2] were 0.0108 µM and 3.65 µM, respectively. Moreover, the Ratio in the test filed under Rattus norvegicus came to 338.
In turn, `Cc1cc(O)cc(C)c1C[C@H](N)C(N)=O` yielded an MED in the test listed under Mus musculus [3] of 200 nM. The Ratio in the test filed under Rattus norvegicus came out at 13. In the test listed under Mus musculus [5], the Antagonism is reported as 100%. Further, the Activity in the test on Mus musculus [7] came to 0.55%; in the test with Mus musculus [8], 0.26%. This compound showed a Ki in test [2] of 1.47 µM.
With `Cc1cc(O)cc(C)c1C[C@H](N)C(=O)Nc1cccc2ccccc12`, the Ki in test [1] amounted to 0.966 µM; in test [2], 0.0528 µM. Further, in the test listed under Rattus norvegicus, the Ratio was 0.054.
With `CONC(=O)[C@@H](N)Cc1c(C)cc(O)cc1C`, the Ki in test [1] came out at 0.174 µM; in test [2] it was 4.58 µM. Besides, the Ratio in the test filed under Rattus norvegicus worked out at 26.3.
`CCCNC(=O)[C@@H](N)Cc1c(C)cc(O)cc1C`: the Ki in [1] stood at 0.0169 µM; in [2], 0.166 µM. Moreover, the Ratio in the test listed under Rattus norvegicus stood at 9.82.
In the case of `Cc1cc(O)cc(C)c1C[C@H](N)C(=O)NCC(=O)O`, the results for the Ki in test [1] and in test [2] were 2.7 µM and 1.15 µM, respectively. Also, the Ratio in the test listed under Rattus norvegicus stood at 0.43.
As to `Cc1cc(O)cc(C)c1C[C@H](N)C(=O)NC1C2CC3CC(C2)CC1C3` (some centres undefined), the Ki in test [1] was 0.746 µM; in [2], 0.175 µM. For the same compound, the Ratio in the test listed under Rattus norvegicus stood at 0.23.
With `Cc1cc(O)cc(C)c1C[C@H](N)C(=O)NO`, the Ratio in the test listed under Rattus norvegicus was 5.58. For the same compound, the Ki in test [2] came out at 9.49 µM.
As for `CCNC(=O)[C@@H](N)Cc1c(C)cc(O)cc1C`, the values for the Ki in test [1] and in test [2] were 0.0156 µM and 0.649 µM, respectively. Besides, in the test filed under Rattus norvegicus, the Ratio is 41.6.
`Cc1cc(O)cc(C)c1C[C@H](N)C(=O)NCCO`: the results for the Ki in test [1] and in test [2] were 0.0162 µM and 0.455 µM, respectively. In addition, the Ratio in the test filed under Rattus norvegicus was 28.1.
Regarding `Cc1cc(O)cc(C)c1C[C@H](N)C(=O)NC(C)C`, the Ki in [1] was found to be 0.0224 µM; in [2] it was 0.492 µM. Also, in the test filed under Rattus norvegicus, the Ratio is 22.
Take `Cc1cc(O)cc(C)c1C[C@H](N)C(=O)NC12CC3CC(CC(C3)C1)C2`: the Ki was found to be 0.767 µM in test [1] and 0.208 µM in [2]. Besides, the Ratio in the test filed under Rattus norvegicus is 0.27.
`Cc1cc(O)cc(C)c1C[C@H](N)C(=O)N1Cc2ccccc2C[C@H]1C(=O)O` (H-[Dmt]-[Tic]-OH): the inhibition constant (Ki) in test [1] was found to be 3.22 µM. The Ratio in the test filed under Rattus norvegicus came to 6.6e-07.
For the compound `Cc1cc(O)cc(C)c1C[C@H](N)C(=O)NC(C)(C)C`, the Ki in test [1] stood at 0.036 µM; in test [2], 0.531 µM. Moreover, the Ratio in the test listed under Rattus norvegicus stood at 14.8.
